inhibition, IC50 and inhibition in vivo data for 17 compounds are collected here from ChEMBL document CHEMBL1154590, “Synthesis and evaluation of dimeric 1,2,3,4-tetrahydro-naphthalenylamine and indan-1-ylamine derivatives with mast cell-stabilising and anti-allergic activity” (2010).

Experiment [1] deals with Mast cell. In words: Inhibition of 48/80-induced histamine release in Wistar rat peritoneal mast cells at 2 x 10^-5 M after 5 mins.
For experiment [2], the system named is Mast cell. In words: Inhibition of 48/80-induced histamine release in Wistar rat peritoneal mast cells after 5 mins. The experiment is classed as functional.
In experiment [3] the test system is Mast cell. The experiment in a line: Inhibition of A23187-induced histamine release in Wistar rat peritoneal mast cells. It counts as functional. An outline of the steps: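 Rat peritoneal mast cells from female Wistar rats, in mast cell medium (MCM) buffer. Histamine release was elicited with A23187 at 1 µg ml-1. IC50 determined.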
For experiment [4], the system named is Mast cell. In words: Inhibition of concanavalin A-induced histamine release in Wistar rat peritoneal mast cells. It counts as functional. An outline of the steps:
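Female Wistar rat peritoneal mast cells, in mast cell medium (MCM) buffer. Concanavalin A at 20 µg ml-1 served as the degranulating stimulus. IC50 determined.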

Experiment [5] has as its system Mast cell. The experiment in a line: Inhibition of vancomycin-induced histamine release in Wistar rat peritoneal mast cells. The experiment is classed as functional. In short, it runs like this: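 Peritoneal mast cells from female Wistar rats, in Tyrodes buffer, challenged with vancomycin at 2.52 mg mL-1 to induce degranulation. IC50 determined.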
For another experiment, the system named is Rattus norvegicus. In words: Antiallergic activity in Wistar rat assessed as inhibition of ovalbumin-induced passive cutaneous anaphylaxis reaction at 3 mg/kg, iv treated after 48 hrs of ovalbumin challenge measured after 30 mins. The experiment is classed as functional. An outline of the steps:
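Female Wistar rats were sensitised by intradermal antiserum (0.1 mL per site) against ovalbumin, raised in rats given ovalbumin with heat-killed Bordetella pertussis. Sites were excised at 30 min, digested in KOH overnight at 37 °C and extracted with H3PO4/acetone. Absorbance read at 620 nm; % inhibition reported.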

Experiment [6] relates to Mast cell. The experiment in a line: Inhibition of anti-IgE-induced histamine release in Brown Norway rat peritoneal mast cells at 10^-5 M.
For experiment [7], the system named is Mast cell. The experiment in a line: Inhibition of 48/80-induced histamine release in Wistar rat peritoneal mast cells at 2 x 10^-5 M after 5 mins. It counts as functional.
Experiment [8] deals with Mast cell. The experiment in a line: Inhibition of anti-IgE-induced histamine release in Brown Norway rat peritoneal mast cells at 2 x 10^-5 M.

Molecules are shown by their SMILES. The source made the active and inactive calls. No cut-off for these calls is given here.

Regarding `CN(C1CCOc2ccccc21)C1CC(=O)c2ccccc21` (stereo unspecified), the inhibition (as a rule, the change of the read-out against control, counted positive when it falls) at 20 µM in the experiment with Mast cell [1] worked out at 100%.
As to `CN(C1CCCc2ccccc21)C1CC(=O)c2ccccc21` (stereo unspecified), the half-maximal inhibitory concentration (IC50) (commonly the concentration needed to halve the response being measured) in the experiment on Mast cell [2] was determined as 1500 nM; with Mast cell [3] it was 2000 nM; with Mast cell [4], 700 nM; with Mast cell [5], 4700 nM. In addition, the inhibition in vivo – broadly, the percentage by which the read-out fell short of the control – at 3 mg/kg in the experiment with Rattus norvegicus came to 13%. Moreover, in the experiment with Mast cell [6], the inhibition at 10 µM is 68%. For the same compound, the inhibition at 20 µM in the experiment with Mast cell [1] amounted to 93%.
Compound `COc1ccc2c(c1)C(N(C)C1CCCc3ccccc31)CC2=O` (stereo unspecified) displayed an inhibition at 20 µM with Mast cell [7] of 55%. The inhibition in vivo at 3 mg/kg with Rattus norvegicus is 62%.
Consider `O=C1CC(N(Cc2ccccc2)C2CCc3ccccc3C2)c2ccccc21` (stereo unspecified), for which the inhibition in vivo at 3 mg/kg in the experiment with Rattus norvegicus stood at 79%. For the same compound, in the experiment with Mast cell [1], at 20 µM the inhibition was 67%.
The corresponding values for `O=C(O)c1cc(=O)c2c(OCC(O)COc3cccc4oc(C(=O)O)cc(=O)c34)cccc2o1` [CROMOLYN SODIUM] are 99% and 10%.
Take `CN(C1CCc2ccccc2C1)C1CC(=O)c2ccccc21` (stereo unspecified): the inhibition in vivo at 3 mg/kg with Rattus norvegicus turned out to be 98%. In addition, the inhibition at 20 µM amounted to 95% in the experiment with Mast cell [8] and 76% in the experiment with Mast cell [1].
In the case of `CN(C1CCC(=O)c2ccccc21)C1CC(=O)c2ccccc21` (stereo unspecified), in the experiment with Mast cell [1], 20 µM produced 61% inhibition.
Regarding `COc1cc(CN(C2CCc3ccccc3C2)C2CC(=O)c3ccccc32)cc(OC)c1OC` (stereo unspecified), in the experiment on Mast cell [7], 20 µM produced 40% inhibition. Moreover, in the experiment with Rattus norvegicus, the inhibition in vivo at 3 mg/kg turned out to be 70%.
For `C=CCN(C1CCc2ccccc2C1)C1CC(=O)c2ccccc21` (stereo unspecified), the inhibition in vivo at 3 mg/kg in the experiment on Rattus norvegicus was found to be 82%. Also, testing at 20 µM with Mast cell [1] gave an inhibition of 59%.
The corresponding values for `Cc1ccc(CN(C2CCc3ccccc3C2)C2CC(=O)c3ccccc32)cc1` (stereo unspecified) are 73% and 68%.
Consider `CN(C1CCCc2ccccc21)C1CCCc2ccccc21` (stereo unspecified), for which, in the experiment with Mast cell [7], the inhibition entry is “inactive”.
In the case of `C=CCN(C1CCCc2ccccc21)C1CC(=O)c2ccccc21` (stereo unspecified), the inhibition in vivo at 3 mg/kg in the experiment with Rattus norvegicus turned out to be 72%. 20 µM produced 92% inhibition in the experiment with Mast cell [1].
Regarding `CC(=O)N(C1CCCc2ccccc21)C1CC(=O)c2ccccc21` (stereo unspecified), the inhibition result in the experiment with Mast cell [7] is “inactive”.
With `CN(C1CCc2ccccc21)C1CCC(=O)c2ccccc21` (stereo unspecified), the inhibition entry in the experiment on Rattus norvegicus is “inactive”. This compound yielded an inhibition at 20 µM in the experiment on Mast cell [1] of 14%.
Regarding `CN(C1CCCc2ccccc21)C1CCC(=O)c2ccccc21` (stereo unspecified), the IC50 in the experiment on Mast cell [3] is 38000 nM; with Mast cell [4], 2400 nM. The inhibition in vivo at 3 mg/kg in the experiment with Rattus norvegicus turned out to be 29%. In addition, the inhibition at 20 µM with Mast cell [1] stood at 99%.
`COc1ccc2c(c1)C(N(C)C1CC(=O)c3ccccc31)CCC2` (stereo unspecified) gave an inhibition at 20 µM with Mast cell [1] of 100%.
Consider `COc1cccc2c1C(=O)CC2N(C)C1CCCc2ccccc21` (stereo unspecified), for which at 20 µM the inhibition in the experiment with Mast cell [7] was 48%.
